Results: ChEMBL document CHEMBL1144446, “Synthesis and Src kinase inhibitory activity of 2-phenyl- and 2-thienyl-7-phenylaminothieno[3,2-b]pyridine-6-carbonitriles” (J Med Chem, 2005)

What was measured:
[1] = molecular target: Proto-oncogene tyrosine-protein kinase Src (Homo sapiens, UniProt P12931); assay: Inhibition of Src protein tyrosine kinase in LANCE format enzyme assay
[2] = Plasma concentration upon oral dose at 50 mg/kg in mouse after 24 hours; type: ADME, organism-based; design: dose 50 mg/kg, route oral
Summary of the method: (§1)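 Nude mice received one oral dose of 50 mg/kg in a vehicle of 0.5% methylcellulose and 0.4% Tween 80. Plasma was sampled at 4 and 24 h and analyzed for the amount of parent compound remaining, reported in µg/mL.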

[3] = Plasma concentration upon oral dose at 50 mg/kg in mouse after 4 hours; type: ADME, organism-based; design: dose 50 mg/kg, route oral; summary of the method: as §1
K562 = assay: cells; settings: Homo sapiens

Sequence of Proto-oncogene tyrosine-protein kinase Src (P12931 2-536 limits assumed): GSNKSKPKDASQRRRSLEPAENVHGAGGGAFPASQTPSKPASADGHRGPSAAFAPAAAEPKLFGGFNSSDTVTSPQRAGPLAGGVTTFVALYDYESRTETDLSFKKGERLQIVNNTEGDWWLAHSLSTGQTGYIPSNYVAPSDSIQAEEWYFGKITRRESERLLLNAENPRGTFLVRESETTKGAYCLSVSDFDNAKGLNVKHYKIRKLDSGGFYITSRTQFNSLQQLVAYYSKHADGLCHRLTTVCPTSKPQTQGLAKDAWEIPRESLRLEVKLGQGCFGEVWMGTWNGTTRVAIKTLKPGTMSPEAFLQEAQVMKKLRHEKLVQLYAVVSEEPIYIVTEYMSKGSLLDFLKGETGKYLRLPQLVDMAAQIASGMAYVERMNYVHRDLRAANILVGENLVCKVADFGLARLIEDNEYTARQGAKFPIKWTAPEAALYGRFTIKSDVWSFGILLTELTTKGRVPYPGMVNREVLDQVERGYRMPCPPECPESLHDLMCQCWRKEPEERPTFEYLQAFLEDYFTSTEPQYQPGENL

| Structure (SMILES) | IC50 [1] [nM] | concentration at 24 h [2] [ng/mL] | concentration at 4 h [3] [ng/mL] | IC50 (K562) [nM] |
| --- | --- | --- | --- | --- |
| CN1CCN(Cc2ccc(-c3cc4ncc(C#N)c(Nc5ccc(Oc6ccccc6)cc5)c4s3)cc2)CC1 | 140 | – | – | – |
| COc1cc(Nc2c(C#N)cnc3cc(-c4ccc(CCN(C)C)cc4)sc23)c(Cl)cc1Cl | 8.8 | – | – | – |
| COc1cc(Nc2c(C#N)cnc3cc(-c4ccc(N(C)C)cc4)sc23)c(Cl)cc1Cl | 110 | – | – | – |
| COc1cc(Nc2c(C#N)cnc3cc(-c4ccc(C(=O)N(C)C)cc4)sc23)c(Cl)cc1Cl | 23 | – | – | – |
| COc1cc(Nc2c(C#N)cnc3cc(-c4ccc(C(=O)N5CCN(C)CC5)cc4)sc23)c(Cl)cc1Cl | 13 | 59 | 1600 | – |
| CCN1CCN(Cc2ccc(-c3cc4ncc(C#N)c(Nc5cc(OC)c(Cl)cc5Cl)c4s3)cc2)CC1 | 8.2 | – | – | – |
| COc1cc(Nc2c(C#N)cnc3cc(-c4ccsc4CN4CCN(C)CC4)sc23)c(Cl)cc1Cl | 420 | – | – | – |
| COc1cc(Nc2c(C#N)cnc3cc(-c4ccc(CN5CCNCC5)cc4)sc23)c(Cl)cc1Cl | 7.2 | 3 | 1100 | – |
| COc1cc(Nc2c(C#N)cnc3cc(-c4ccc(CN5CCN(C)CC5)cc4)sc23)c(Cl)cc1Cl | – | 400 | 2200 | 32 |
| CN1CCN(Cc2cc(-c3cc4ncc(C#N)c(Nc5ccc(Cl)cc5Cl)c4s3)cs2)CC1 | 67 | – | – | – |
| COc1cc(Nc2c(C#N)cnc3cc(-c4ccc(CN(C)C)cc4)sc23)c(Cl)cc1Cl | 9.1 | 2 | 200 | – |
| COc1cc(Nc2c(C#N)cnc3cc(-c4ccc(CCN5CCN(C)CC5)cc4)sc23)c(Cl)cc1Cl | 15 | – | – | – |
| COc1cc(Nc2c(C#N)cnc3cc(-c4ccc(CN5CCN(CCO)CC5)cc4)sc23)c(Cl)cc1Cl | 7.4 | 69 | 1700 | – |
| COc1cc(Nc2c(C#N)cnc3cc(OCCCN4CCN(C)CC4)c(OC)cc23)c(Cl)cc1Cl [BOSUTINIB] | – | – | – | 20 |

Further lines, results first:

| IC50 [1] [nM] | concentration at 24 h [2] [ng/mL] | concentration at 4 h [3] [ng/mL] | IC50 (K562) [nM] | Structure (SMILES) |
| --- | --- | --- | --- | --- |
| 11 | – | – | – | CCCCNCc1ccc(-c2cc3ncc(C#N)c(Nc4cc(OC)c(Cl)cc4Cl)c3s2)cc1 |
| – | 320 | 1000 | – | COc1cc(Nc2c(C#N)cnc3cc(-c4csc(CN5CCN(C)CC5)c4)sc23)c(Cl)cc1Cl |
| 980 | – | – | – | CCOc1cc(Nc2c(C#N)cnc3cc(-c4ccc(CN5CCN(C)CC5)cc4)sc23)c(Cl)cc1Cl |
| 53 | – | – | – | CN(C)Cc1ccc(-c2cc3ncc(C#N)c(Nc4ccc(Cl)cc4Cl)c3s2)cc1 |
| 1300 | – | – | – | CCOc1cc(Nc2c(C#N)cnc3cc(-c4csc(CN5CCN(C)CC5)c4)sc23)c(Cl)cc1Cl |
| 52 | – | – | – | COc1cc(Nc2c(C#N)cnc3cc(-c4ccc(CN5CCSCC5)cc4)sc23)c(Cl)cc1Cl |
| 17 | – | – | – | COc1cc(Nc2c(C#N)cnc3cc(-c4ccc(CN5CCCCC5)cc4)sc23)c(Cl)cc1Cl |
